Results on 15 compounds are retold here after ChEMBL document CHEMBL2150957, “Substrate-Selective Inhibition of Cyclooxygenase-2: Development and Evaluation of Achiral Profen Probes” (ACS Med Chem Lett, 2012).

The target of series [1] is T1, Prostaglandin G/H synthase 2 (Mus musculus) (UniProt Q05769).
T1 sequence (whole entry): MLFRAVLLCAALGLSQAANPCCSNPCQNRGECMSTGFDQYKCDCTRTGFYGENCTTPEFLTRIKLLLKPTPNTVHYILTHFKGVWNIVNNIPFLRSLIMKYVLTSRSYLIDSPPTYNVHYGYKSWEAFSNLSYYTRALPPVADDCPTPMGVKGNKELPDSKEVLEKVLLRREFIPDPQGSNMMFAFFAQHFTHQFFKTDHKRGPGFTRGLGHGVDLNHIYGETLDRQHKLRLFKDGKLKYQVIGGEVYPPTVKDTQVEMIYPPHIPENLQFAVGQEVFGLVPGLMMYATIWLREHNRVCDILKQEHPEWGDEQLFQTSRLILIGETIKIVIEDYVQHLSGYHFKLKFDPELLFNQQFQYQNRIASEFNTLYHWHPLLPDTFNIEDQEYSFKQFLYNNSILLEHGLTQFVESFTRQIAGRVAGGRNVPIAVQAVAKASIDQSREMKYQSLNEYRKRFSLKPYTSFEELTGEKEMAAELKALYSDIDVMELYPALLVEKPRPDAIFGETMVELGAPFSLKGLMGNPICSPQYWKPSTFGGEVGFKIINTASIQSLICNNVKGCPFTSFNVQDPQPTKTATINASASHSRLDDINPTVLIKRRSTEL
Briefly: Inhibition of mouse COX2-mediated arachidonic acid oxygenation at 10 uM preincubated for 3 mins before […] measured after 30 seconds. In a few lines: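 Purified murine COX-2 (40 nM) preincubated 3 min with inhibitor (10 μM) in DMSO, with a solvent control. Arachidonic acid (5 μM) then added and reacted 30 s at 37 °C. Percent inhibition of AA oxygenation. Mean ± standard deviation, n = 6.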

In series [2] the target is T1, Prostaglandin G/H synthase 2 (Mus musculus). Briefly: Inhibition of mouse COX2-mediated 2-arachidonoylglycerol oxygenation at 10 uM preincubated for 3 mins before 2-arachidonoylglycerol addition measured after 30 seconds relative to control. The procedure, abridged:
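Purified murine COX-2 (40 nM) preincubated 3 min with inhibitor in DMSO, with a solvent control. 2-AG (5 μM) then added and reacted 30 s at 37 °C. Value is the maximum inhibition at 10 μM inhibitor. Mean ± standard deviation, n = 6.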

For series [3], the system named is Plasma. The series is described as follows: Metabolic stability of the compound in C57BL/6 mouse plasma assessed as parent compound level at 10 mg/kg, ip after 16 hrs. The format is ADME, organism-based. Set-up: dose 10 mg/kg, route intraperitoneal. Particulars: in vivo. In a few lines:
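Blood collected at 72 h, i.e. 16 h after the last injection. Plasma analysed for the dosed compound and, where applicable, its stereoinversion product (S)-flurbiprofen.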

The nature of series [4]: Plasma concentration in C57BL/6 mouse at 10 mg/kg, ip after 1 hr. The class given is ADME, organism-based. Also noted: dose 10 mg/kg, route intraperitoneal. In a few lines:
(§1)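 Single i.p. injection in C57BL/6 mice. Blood sampled at 1, 2 and 4 h after dosing and plasma compound concentration measured. n = 3 at 1 h, 2 at 2 h, 3 at 4 h.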

Series [5] is described as follows: Plasma concentration in C57BL/6 mouse at 10 mg/kg, ip after 2 hrs. The class given is ADME, organism-based. Also noted: dose 10 mg/kg, route intraperitoneal. In a few lines: as §1
Series [6] in a line: Plasma concentration in C57BL/6 mouse at 10 mg/kg, ip after 4 hrs. Also noted: dose 10 mg/kg, route intraperitoneal. The format is ADME, organism-based. In a few lines:
as §1

The target in series [7] is T1, Prostaglandin G/H synthase 2 (Mus musculus). The series is described as follows: Inhibition of COX2-mediated arachidonic acid oxygenation in LPS/IFN-gamma-stimulated mouse RAW264.7 cells assessed as AA to PGE2/PGD2 conversion at 25 uM treated 2 hrs after LPS/IFN-gamma stimulation measured after 6 hrs. The class given is cell-based. The procedure, abridged:
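RAW 264.7 macrophages stimulated with lipopolysaccharide and interferon γ to generate endogenous AA and 2-AG. Inhibitor added to the medium at varying doses 2 h after stimulation. Medium collected 6 h after stimulation; prostaglandin levels quantified by LC-MS-MS.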

Usually inhibition stands for the percentage by which the read-out fell short of the control.

Consider `O=C(O)Cc1cccc(C(=O)c2ccccc2)c1`, for which, in series [1], the inhibition was found to be 10%.

In series [2], `COc1ccc2cc(C(C)(C)C(=O)O)ccc2c1` gave an Imax of 12%. This compound also had an inhibition in series [1] of 7%. The compound `COc1ccc2cc(CC(=O)O)ccc2c1` displayed an inhibition in series [1] of 16%. On to `O=C(O)Cc1cccc(Oc2ccccc2)c1`, for which, in series [2], the Imax was found to be 68%. For the same compound, in series [1], the inhibition is 24%. `O=C(O)Cc1ccc(-c2ccccc2)c(F)c1` [DESMETHYLFLURBIPROFEN] yielded an inhibition in series [1] of 7%. Further, the Stability result in series [3] is on record as “Unstable”. This compound also showed a concentration at 1 h in series [4] of 68 µM. In series [5], this compound gave a concentration at 2 h of 50 µM. The concentration at 4 h in series [6] came out at 6 µM.

Consider `COc1ccc2cc(C3(C(=O)O)CC3)ccc2c1`, for which the Imax in series [2] turned out to be 77%. The inhibition in series [1] came out at 6%. Take `CC(C)(C(=O)O)c1cccc(Oc2ccccc2)c1`: the Imax in series [2] was 65%. Also, the inhibition in series [1] was 17%. `O=C(O)C1(c2ccc(-c3ccccc3)c(F)c2)CC1` returned an Imax in series [2] of 87%. Further, the values for the inhibition in series [1] and in series [7] were 0% and 55%, respectively. As for `O=C(O)C1(c2cccc(Oc3ccccc3)c2)CC1`, the inhibition in series [1] was 15%. In turn, `CC(C)Cc1ccc(C2(C(=O)O)CC2)cc1` gave an Imax in series [2] of 45%. In addition, in series [1], the inhibition worked out at 10%. The compound `CC(C)Cc1ccc(CC(=O)O)cc1` yielded an inhibition in series [1] of 14%. With `CC(C)(C(=O)O)c1ccc(-c2ccccc2)c(F)c1`, the inhibition in series [1] turned out to be 5%; in series [7], 40%. The compound `CC(C)(C(=O)O)c1cccc(C(=O)c2ccccc2)c1` had an inhibition in series [1] of 32%.

Consider `O=C(c1ccccc1)c1cccc(C2(C(=O)O)CC2)c1`, for which the Imax in series [2] is 75%. In series [1], this compound yielded an inhibition of 10%.

Compound `CC(C)Cc1ccc(C(C)(C)C(=O)O)cc1` displayed an Imax in series [2] of 5%. In addition, the inhibition in series [1] was 5%.
